Activity calls are given as the source filed them. The calls are words filed in the database; no cut-off is given here.
How the values were obtained:
[1] = target: Phosphatidylinositol 4,5-bisphosphate 3-kinase catalytic subunit gamma isoform (Homo sapiens, UniProt P48736); test: Inhibition of PIK3CG (unknown origin) assessed as remaining activity at 1 uM by Kinome scan method relative to control
[2] = target: Proto-oncogene tyrosine-protein kinase Src (Homo sapiens) (UniProt P12931); test: Inhibition of SRC (unknown origin) assessed as remaining activity at 1 uM by Kinome scan method relative to control
[3] = target: Dual serine/threonine and tyrosine protein kinase (Homo sapiens) (UniProt Q6XUX3); test: Inhibition of RIPK5 (unknown origin) assessed as remaining activity at 1 uM by Kinome scan method relative to control
Homo sapiens = species on record: Homo sapiens; test: Inhibition of recombinant His-tagged full-length MST1 D109A mutant (unknown origin) expressing in Escherichia coli assessed as GST-tagged MOB1 phosphorylation level at 0.01 to 1 uM incubated for 15 min by immunoblot analysis; conditions: dose 0.01-1 µM
[4] = target: Casein kinase I isoform delta (Homo sapiens) (UniProt P48730); test: Inhibition of CSNK1D (unknown origin) assessed as remaining activity at 1 uM by Kinome scan method relative to control
Procedure, shortened: (§1)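 Active-site-dependent competition-binding profiling (KINOMEscan) at 1 μM against a 468-kinase panel; compound supplied from a 10 mM DMSO stock. Read-out is ctrl% = (test signal − positive control signal)/(negative control signal − positive control signal) × 100. DMSO is the negative control (100%) and a control compound the positive control (0%). Lower ctrl% means tighter binding.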

[5] = target: Interleukin-1 receptor-associated kinase 3 (Homo sapiens) (UniProt Q9Y616); test: Inhibition of IRAK3 (unknown origin) assessed as remaining activity at 1 uM by Kinome scan method relative to control
[6] = target: CDK4/Cyclin D3 (Homo sapiens) (UniProt P11802+P30281); test: Inhibition of CDK4/cyclinD3 (unknown origin) assessed as remaining activity at 1 uM by Kinome scan method relative to control; assay type: protein-complex assay; procedure, shortened: as §1
[7] = system: Mast/stem cell growth factor receptor Kit (Homo sapiens), P10721 [A829P]; test: Inhibition of KIT A829P mutant (unknown origin) assessed as remaining activity at 1 uM by Kinome scan method relative to control
[8] = target: Tyrosine-protein kinase ABL1 (Homo sapiens, UniProt P00519, M351T); test: Binding affinity to phosphorylated ABL1 M351T mutant (unknown origin) assessed as dissociation constant
[9] = target: Vascular endothelial growth factor receptor 1 (Homo sapiens) (UniProt P17948); test: Inhibition of FLT1 (unknown origin) assessed as remaining activity at 1 uM by Kinome scan method relative to control
[10] = target: Glycogen synthase kinase-3 alpha (Homo sapiens) (UniProt P49840); test: Inhibition of GSK3alpha (unknown origin) assessed as remaining activity at 1 uM by Kinome scan method relative to control
[11] = target: cAMP-dependent protein kinase catalytic subunit PRKX (Homo sapiens) (UniProt P51817); test: Inhibition of PRKX (unknown origin) assessed as remaining activity at 1 uM by Kinome scan method relative to control
[12] = target: Serine/threonine-protein kinase Nek5 (Homo sapiens) (UniProt Q6P3R8); test: Inhibition of NEK5 (unknown origin) assessed as remaining activity at 1 uM by Kinome scan method relative to control
[13] = target: Dual specificity protein kinase TTK (Homo sapiens) (UniProt P33981); test: Inhibition of TTK (unknown origin) assessed as remaining activity at 1 uM by Kinome scan method relative to control
[14] = target: Protein kinase C eta type (Homo sapiens) (UniProt P24723); test: Inhibition of PRKCH (unknown origin) assessed as remaining activity at 1 uM by Kinome scan method relative to control
[15] = Acute toxicity in wild-type mouse assessed as bromodeoxyuridine positive cells at 1 mg/kg,ip administrated daily for 2 months and after 2 weeks drug withdrawal by H and E staining based immunohistochemical analysis; assay type: organism-based; conditions: in vivo, 1460 h
Procedure, shortened: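 Wild-type mice dosed 1 mg/kg i.p. daily for 2 months (vehicle 0.1% citric acid aqueous solution with 20% Kolliphor HS 15), or dosed and then withdrawn 2 weeks. Liver sections given H&E and IHC for CK19 and BrdU; positive cells counted, n = 3; means ± SD, Student's t test.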

[16] = target: Receptor-type tyrosine-protein kinase FLT3 (Homo sapiens) (UniProt P36888); test: Inhibition of FLT3-autoinnibited (unknown origin) assessed as remaining activity at 1 uM by Kinome scan method relative to control
[17] = target: Cyclin-dependent kinase 2 homolog (Plasmodium falciparum (isolate K1 / Thailand)) (UniProt Q07785); test: Inhibition of Plasmodium falciparum PK5 assessed as remaining activity at 1 uM by Kinome scan method relative to control
[18] = target: Mitotic checkpoint serine/threonine-protein kinase BUB1 (Homo sapiens) (UniProt O43683); test: Inhibition of BUB1 (unknown origin) assessed as remaining activity at 1 uM by Kinome scan method relative to control
Procedure, shortened: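 KINOMEscan active-site-dependent competition-binding panel of 468 kinases, compound at 1 μM from a DMSO stock. Result reported as ctrl% = (test signal − positive control signal)/(negative control signal − positive control signal) × 100. The negative control is DMSO (100%) and the positive control is a control compound (0%). Lower ctrl% means tighter binding.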

[19] = target: 3-phosphoinositide-dependent protein kinase 1 (Homo sapiens) (UniProt O15530); test: Inhibition of PDPK1 (unknown origin) assessed as remaining activity at 1 uM by Kinome scan method relative to control
[20] = target: Mitogen-activated protein kinase 12 (Homo sapiens) (UniProt P53778); test: Inhibition of P38gamma (unknown origin) assessed as remaining activity at 1 uM by Kinome scan method relative to control
Aurora kinase A = Aurora kinase A (Homo sapiens, UniProt O14965); test: Binding affinity to AURKA (unknown origin) assessed as dissociation constant
[21] = target: Mitogen-activated protein kinase kinase kinase 1 (Homo sapiens) (UniProt Q13233); test: Inhibition of MAP3K1 (unknown origin) assessed as remaining activity at 1 uM by Kinome scan method relative to control
[22] = target: Inhibitor of nuclear factor kappa-B kinase subunit alpha (Homo sapiens) (UniProt O15111); test: Inhibition of IKK-alpha (unknown origin) assessed as remaining activity at 1 uM by Kinome scan method relative to control
[23] = target: Serine/threonine-protein kinase Nek2 (Homo sapiens) (UniProt P51955); test: Inhibition of NEK2 (unknown origin) assessed as remaining activity at 1 uM by Kinome scan method relative to control
[24] = system: Tyrosine-protein kinase ABL1 (Homo sapiens), P00519 [E255K]; test: Inhibition of phosphorylated ABL1 E255K mutant (unknown origin) assessed as remaining activity at 1 uM by Kinome scan method relative to control
[25] = target: Mitogen-activated protein kinase kinase kinase 13 (Homo sapiens) (UniProt O43283); test: Inhibition of LZK (unknown origin) assessed as remaining activity at 1 uM by Kinome scan method relative to control
[26] = target: Tyrosine-protein kinase ZAP-70 (Homo sapiens) (UniProt P43403); test: Inhibition of ZAP70 (unknown origin) assessed as remaining activity at 1 uM by Kinome scan method relative to control
Chain of Tyrosine-protein kinase ZAP-70 (Homo sapiens) (P43403 whole entry): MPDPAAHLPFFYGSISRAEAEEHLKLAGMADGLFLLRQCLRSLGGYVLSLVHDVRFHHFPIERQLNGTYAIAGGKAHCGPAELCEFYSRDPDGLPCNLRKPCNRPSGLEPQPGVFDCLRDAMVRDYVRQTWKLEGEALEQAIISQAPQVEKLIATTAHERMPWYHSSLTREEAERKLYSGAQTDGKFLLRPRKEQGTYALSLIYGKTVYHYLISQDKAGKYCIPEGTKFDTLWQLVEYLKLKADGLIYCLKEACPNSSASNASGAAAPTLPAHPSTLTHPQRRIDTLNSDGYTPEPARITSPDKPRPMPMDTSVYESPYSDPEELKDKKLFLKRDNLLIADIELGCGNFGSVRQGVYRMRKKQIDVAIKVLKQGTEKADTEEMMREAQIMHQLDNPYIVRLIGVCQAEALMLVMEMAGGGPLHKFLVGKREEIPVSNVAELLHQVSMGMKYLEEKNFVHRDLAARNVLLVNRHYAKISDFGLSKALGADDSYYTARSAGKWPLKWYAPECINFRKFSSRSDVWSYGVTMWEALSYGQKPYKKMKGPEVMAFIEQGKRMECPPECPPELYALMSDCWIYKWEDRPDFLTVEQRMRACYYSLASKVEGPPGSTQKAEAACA

Chain of Dual serine/threonine and tyrosine protein kinase (Homo sapiens) (Q6XUX3 whole entry): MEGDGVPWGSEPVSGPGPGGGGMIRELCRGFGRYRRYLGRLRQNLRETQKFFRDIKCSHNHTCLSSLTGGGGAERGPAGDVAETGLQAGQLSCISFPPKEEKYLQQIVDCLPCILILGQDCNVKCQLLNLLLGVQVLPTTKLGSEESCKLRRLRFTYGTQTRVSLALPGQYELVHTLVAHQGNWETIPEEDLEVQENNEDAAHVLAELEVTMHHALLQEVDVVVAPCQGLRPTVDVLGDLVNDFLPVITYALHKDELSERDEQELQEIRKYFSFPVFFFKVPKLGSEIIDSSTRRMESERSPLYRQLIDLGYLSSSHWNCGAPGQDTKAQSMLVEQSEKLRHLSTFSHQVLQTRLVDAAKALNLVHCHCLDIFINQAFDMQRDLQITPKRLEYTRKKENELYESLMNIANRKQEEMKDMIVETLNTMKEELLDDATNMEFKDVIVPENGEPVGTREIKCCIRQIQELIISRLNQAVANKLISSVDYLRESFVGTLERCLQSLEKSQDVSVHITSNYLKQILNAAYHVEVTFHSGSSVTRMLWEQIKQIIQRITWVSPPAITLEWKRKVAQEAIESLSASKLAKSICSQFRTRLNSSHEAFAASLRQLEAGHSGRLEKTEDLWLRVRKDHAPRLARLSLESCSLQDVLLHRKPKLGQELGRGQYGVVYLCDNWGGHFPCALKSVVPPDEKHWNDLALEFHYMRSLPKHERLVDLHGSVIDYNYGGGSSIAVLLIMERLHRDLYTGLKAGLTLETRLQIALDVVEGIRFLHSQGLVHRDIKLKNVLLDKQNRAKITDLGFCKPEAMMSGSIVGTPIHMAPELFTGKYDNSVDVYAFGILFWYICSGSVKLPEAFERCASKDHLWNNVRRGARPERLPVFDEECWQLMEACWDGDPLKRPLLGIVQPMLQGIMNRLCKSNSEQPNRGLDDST
Chain of cAMP-dependent protein kinase catalytic subunit PRKX (Homo sapiens) (P51817 whole entry): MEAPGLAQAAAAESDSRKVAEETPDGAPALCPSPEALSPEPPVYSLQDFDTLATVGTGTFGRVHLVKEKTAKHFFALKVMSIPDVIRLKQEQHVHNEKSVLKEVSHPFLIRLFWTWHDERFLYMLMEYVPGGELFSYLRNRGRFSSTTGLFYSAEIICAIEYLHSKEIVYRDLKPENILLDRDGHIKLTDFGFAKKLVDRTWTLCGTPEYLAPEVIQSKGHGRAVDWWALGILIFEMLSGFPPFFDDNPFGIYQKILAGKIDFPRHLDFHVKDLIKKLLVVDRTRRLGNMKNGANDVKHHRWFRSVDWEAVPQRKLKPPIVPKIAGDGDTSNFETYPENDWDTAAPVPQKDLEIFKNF
Chain of Phosphatidylinositol 4,5-bisphosphate 3-kinase catalytic subunit gamma isoform (P48736 whole entry, looked up, canonical isoform): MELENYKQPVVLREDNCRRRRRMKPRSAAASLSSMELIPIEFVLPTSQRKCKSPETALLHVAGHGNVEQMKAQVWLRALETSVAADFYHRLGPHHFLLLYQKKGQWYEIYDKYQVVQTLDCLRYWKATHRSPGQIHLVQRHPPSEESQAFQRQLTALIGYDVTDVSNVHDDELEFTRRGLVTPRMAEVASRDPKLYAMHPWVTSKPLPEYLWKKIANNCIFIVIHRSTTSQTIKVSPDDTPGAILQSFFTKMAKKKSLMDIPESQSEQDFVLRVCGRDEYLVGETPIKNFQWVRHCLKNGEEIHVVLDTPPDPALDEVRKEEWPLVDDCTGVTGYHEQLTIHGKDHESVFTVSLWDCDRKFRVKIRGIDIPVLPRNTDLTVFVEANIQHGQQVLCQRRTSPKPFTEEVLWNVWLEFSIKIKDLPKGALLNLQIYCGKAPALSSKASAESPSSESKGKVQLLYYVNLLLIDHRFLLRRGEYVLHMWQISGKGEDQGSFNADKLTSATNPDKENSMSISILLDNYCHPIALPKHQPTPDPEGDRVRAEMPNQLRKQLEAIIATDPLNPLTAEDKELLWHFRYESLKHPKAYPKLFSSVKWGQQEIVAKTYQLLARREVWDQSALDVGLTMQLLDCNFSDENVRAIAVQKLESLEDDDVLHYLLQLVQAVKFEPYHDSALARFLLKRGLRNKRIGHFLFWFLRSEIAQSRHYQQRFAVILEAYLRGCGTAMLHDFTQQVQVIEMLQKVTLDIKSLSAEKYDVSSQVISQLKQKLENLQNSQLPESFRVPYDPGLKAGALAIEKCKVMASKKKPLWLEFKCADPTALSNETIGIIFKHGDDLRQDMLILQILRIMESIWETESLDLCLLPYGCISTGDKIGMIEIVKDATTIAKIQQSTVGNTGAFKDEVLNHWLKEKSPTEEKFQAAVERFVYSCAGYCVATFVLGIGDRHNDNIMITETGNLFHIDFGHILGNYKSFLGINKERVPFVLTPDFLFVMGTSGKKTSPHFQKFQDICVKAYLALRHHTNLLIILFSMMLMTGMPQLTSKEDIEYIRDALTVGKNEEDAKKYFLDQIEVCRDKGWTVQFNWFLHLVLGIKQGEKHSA
Chain of Serine/threonine-protein kinase Nek2 (Homo sapiens) (P51955 whole entry): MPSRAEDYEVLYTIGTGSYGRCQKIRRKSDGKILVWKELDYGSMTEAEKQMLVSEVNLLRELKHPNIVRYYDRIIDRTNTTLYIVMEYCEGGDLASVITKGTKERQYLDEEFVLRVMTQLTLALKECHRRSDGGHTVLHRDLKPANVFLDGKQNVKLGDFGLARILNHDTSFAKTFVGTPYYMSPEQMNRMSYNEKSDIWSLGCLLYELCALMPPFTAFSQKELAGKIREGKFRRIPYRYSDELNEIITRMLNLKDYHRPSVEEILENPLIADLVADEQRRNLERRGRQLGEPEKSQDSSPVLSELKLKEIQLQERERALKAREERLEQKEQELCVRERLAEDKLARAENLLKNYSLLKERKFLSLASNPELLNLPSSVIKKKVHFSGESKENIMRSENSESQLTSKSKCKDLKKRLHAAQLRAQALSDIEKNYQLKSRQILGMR
Chain of Glycogen synthase kinase-3 alpha (Homo sapiens) (P49840 2-483 limits assumed): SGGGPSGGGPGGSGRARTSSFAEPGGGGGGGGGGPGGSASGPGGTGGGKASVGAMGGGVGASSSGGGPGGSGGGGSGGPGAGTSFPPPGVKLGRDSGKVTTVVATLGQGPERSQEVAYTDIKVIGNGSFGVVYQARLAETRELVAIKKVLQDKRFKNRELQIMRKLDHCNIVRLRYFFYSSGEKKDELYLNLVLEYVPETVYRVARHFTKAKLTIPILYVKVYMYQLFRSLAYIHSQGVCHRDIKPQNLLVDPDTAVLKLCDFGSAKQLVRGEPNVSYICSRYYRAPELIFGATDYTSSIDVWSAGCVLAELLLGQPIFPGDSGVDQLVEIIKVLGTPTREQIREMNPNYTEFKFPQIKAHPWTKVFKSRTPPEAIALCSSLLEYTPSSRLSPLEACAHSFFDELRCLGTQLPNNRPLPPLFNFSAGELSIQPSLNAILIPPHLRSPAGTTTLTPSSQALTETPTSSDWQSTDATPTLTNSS
Chain of Interleukin-1 receptor-associated kinase 3 (Homo sapiens) (Q9Y616 whole entry): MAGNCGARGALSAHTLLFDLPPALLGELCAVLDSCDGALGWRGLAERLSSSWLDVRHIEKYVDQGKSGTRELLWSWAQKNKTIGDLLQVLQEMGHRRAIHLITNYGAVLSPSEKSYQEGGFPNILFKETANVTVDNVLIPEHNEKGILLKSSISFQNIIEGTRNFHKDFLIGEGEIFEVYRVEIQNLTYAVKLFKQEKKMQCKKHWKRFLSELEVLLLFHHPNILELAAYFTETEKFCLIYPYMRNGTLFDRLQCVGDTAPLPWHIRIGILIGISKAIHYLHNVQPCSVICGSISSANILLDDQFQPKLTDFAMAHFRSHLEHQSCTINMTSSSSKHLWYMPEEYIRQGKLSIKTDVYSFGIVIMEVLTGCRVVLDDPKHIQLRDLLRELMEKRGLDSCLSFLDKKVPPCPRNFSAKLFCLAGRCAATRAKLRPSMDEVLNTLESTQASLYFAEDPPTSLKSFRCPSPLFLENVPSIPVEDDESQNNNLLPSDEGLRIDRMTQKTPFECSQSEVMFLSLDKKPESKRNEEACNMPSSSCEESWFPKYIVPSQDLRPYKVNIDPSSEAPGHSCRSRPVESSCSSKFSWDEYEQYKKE
Chain of Cyclin-dependent kinase 2 homolog (Plasmodium falciparum (isolate K1 / Thailand)) (Q07785 whole entry): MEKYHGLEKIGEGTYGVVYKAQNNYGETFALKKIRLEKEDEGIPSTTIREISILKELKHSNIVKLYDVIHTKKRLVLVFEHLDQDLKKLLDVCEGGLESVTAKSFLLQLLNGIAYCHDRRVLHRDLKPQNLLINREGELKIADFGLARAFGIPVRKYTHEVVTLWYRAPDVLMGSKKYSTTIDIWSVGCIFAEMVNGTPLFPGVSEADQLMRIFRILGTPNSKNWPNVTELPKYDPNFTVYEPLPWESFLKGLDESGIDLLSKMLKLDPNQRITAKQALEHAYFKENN

CN1C(=O)c2sccc2N(C)c2nc(Nc3ccc(S(N)(=O)=O)cc3)ncc21
Activity [1]: 0.15%
Activity [2]: 100%
Activity [3]: 45%
inhibition (Homo sapiens): Active
Activity [4]: 90%
Activity [5]: 100%
Activity [6]: 100%
Activity [7]: 91%
Kd [8]: 42 nM
Activity [9]: 84%
Activity [10]: 100%
Activity [11]: 100%
Activity [12]: 97%
Activity [13]: 99%
Activity [14]: 100%
Activity [15]: Non-Toxic
Activity [16]: 100%
Activity [17]: 93%
Activity [18]: 95%
Activity [19]: 100%
Activity [20]: 48%
Kd (Aurora kinase A): 13 nM
Activity [21]: 48%
Activity [22]: 94%
Activity [23]: 59%
Activity [24]: 11%
Activity [25]: 86%
Activity [26]: 90%

Reference: ChEMBL document CHEMBL5705905, “Pharmacological targeting of kinases MST1 and MST2 augments tissue repair and regeneration” (Sci Transl Med, 2016)
